What is called pIC50 is the negative decadic logarithm of the IC50, by convention in mol/L.

Common to all, as to format: cell-based
Assay [1] deals with MDA-MB-231. Briefly: Cytotoxicity against human MDA-MB-231 cells assessed as reduction in cell viability after 72 hrs by MTT assay. The conditions noted are these: MDA-MB-231, 72 h. In outline:
(§1)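 Cells plated at 5 × 10^3 cell/well and grown 12 to 16 h, then exposed to compound for 72 h over 0.1 nM to 100 μM, with untreated wells as controls. Viability was read by MTT as absorbance at 570 nm.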

Another assay concerns MCF7. Description: Cytotoxicity against human MCF7 cells assessed as reduction in cell viability after 72 hrs by MTT assay. The conditions noted are these: MCF7, 72 h. In outline:
as §1
Background: Formazan colour is commonly taken as a measure of viable cells.

A further assay relates to NCI-H460. Description: Cytotoxicity against human H460 cells assessed as reduction in cell viability after 72 hrs by MTT assay. As to conditions: NCI-H460, 72 h. In outline:
as §1

The subject of assay [2] is MDA-MB-231. Description: Cytotoxicity against human MDA-MB-231 cells assessed as reduction in cell viability.

pIC50: −log10 of the molar value.

`CCCCCCCCCCC[C@@H](C[C@H]1OC(=O)[C@@H]1CCCCCC)OC(=O)[C@@H](CC(C)C)NC=O`: the pIC50 with MDA-MB-231 [1], with MCF7 and in the assay with NCI-H460 was less than 4.00 each time.

As for `CCCCCCCCCCC[C@H](C[C@H]1OC(=O)[C@@H]1CCCCCC)OC(=O)[C@H](CC(C)C)NC=O`, the pIC50 with MDA-MB-231 [1], with MCF7 and with NCI-H460 was less than 4.00 each time.

In the case of `CCCCCCCCCCC[C@H](C[C@@H]1OC(=O)[C@H]1CCCCCC)OC(=O)[C@H](CC(C)C)NC=O`, the pIC50 in the assay on MDA-MB-231 [1], in the assay with MCF7 and in the assay with NCI-H460 was less than 4.00 each time.

For `CCCCCCCCCCC[C@@H](C[C@H]1OC(=O)[C@@H]1CCCCCC)OC(=O)[C@H](CC(C)C)NC=O`, the pIC50 in the assay on MDA-MB-231 [1], with MCF7 and in the assay on NCI-H460 was less than 4.00 each time.

As to `CCCCCCCCCCC[C@H](C[C@H]1OC(=O)[C@@H]1CCCCCC)OC(=O)[C@@H](CC(C)C)NC=O`, the pIC50 in the assay on MDA-MB-231 [1], in the assay with MCF7 and in the assay with NCI-H460 was less than 4.00 in each case.

Consider `CCCCCCCCCCC[C@@H](C[C@@H]1OC(=O)[C@H]1CCCCCC)OC(=O)[C@@H](CC(C)C)NC=O`, for which the pIC50 in the assay with MDA-MB-231 [1], with MCF7 and with NCI-H460 was less than 4.00 throughout.

Consider `CCCCCCCCCCC[C@H](C[C@@H]1OC(=O)[C@H]1CCCCCC)OC(=O)[C@@H](CC(C)C)NC=O`, for which the pIC50 in the assay on MDA-MB-231 [1], in the assay with MCF7 and in the assay with NCI-H460 was less than 4.00 each time.

For `CC[C@@]1(O)C(=O)OCc2c1cc1n(c2=O)Cc2cc3ccccc3nc2-1` [CAMPTOTHECIN], the values for the pIC50 in the assay with MDA-MB-231 [1], with MCF7 and in the assay with NCI-H460 were 6.27, 6.80 and 6.96, respectively.

Turning to `CCCCCCCCCCC[C@@H](C[C@@H]1OC(=O)[C@H]1CCCCCC)OC(=O)[C@H](CC(C)C)NC=O` [ORLISTAT], the pIC50 in the assay with MDA-MB-231 [1] is less than 4.00; with MCF7 it was less than 4.00; with NCI-H460 it was less than 4.00; in the assay with MDA-MB-231 [2], 4.89.

These data come from ChEMBL document CHEMBL4251707, “Stereochemical Structure Activity Relationship Studies (S-SAR) of Tetrahydrolipstatin” (ACS Med Chem Lett, 2018).
